High-throughput results from PubChem.
S1P3 ag: activates the human S1P3 receptor; Q99500; S1P3 NFAT-BLA reporter cells, agonism, FRET ratio; relative to 1 µM S1P, basal subtracted; activation, % at 4.5 µM; 0.1% of 60,000 active; AID 373;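 active means activation above the screen-wide mean plus 3 SD, cut at about 4.5% in these data, passing the limit was not always enough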
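Benchmarks: high control 1 µM S1P / System: stable CHO line with human S1P3, Gα16, NFAT-BLA reporter / Dosing: single compound concentration, 4.5 µM final / Timing: 4 h compound at 37 °C, 2 h substrate at RT / Measured by: FRET β-lactamase substrate fluorescence, excitation 405 nm, 460/535 nm emission ratio, background-subtracted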
TNAP act mid DEA: activators of human TNAP at intermediate phosphate acceptor | 64,000 tested, under 10 active | P05186 | activation factor at 20 µM | AID 813 | purified TNAP, CDP-star luminescence, 100 mM DEA, 30 min; hits give high values; scale: 0 levamisole-inhibited, 1 vehicle-only enzyme;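 active means activation factor of at least 2 at 20 µM, relative to controls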
Target sequence (P05186 whole entry, looked up): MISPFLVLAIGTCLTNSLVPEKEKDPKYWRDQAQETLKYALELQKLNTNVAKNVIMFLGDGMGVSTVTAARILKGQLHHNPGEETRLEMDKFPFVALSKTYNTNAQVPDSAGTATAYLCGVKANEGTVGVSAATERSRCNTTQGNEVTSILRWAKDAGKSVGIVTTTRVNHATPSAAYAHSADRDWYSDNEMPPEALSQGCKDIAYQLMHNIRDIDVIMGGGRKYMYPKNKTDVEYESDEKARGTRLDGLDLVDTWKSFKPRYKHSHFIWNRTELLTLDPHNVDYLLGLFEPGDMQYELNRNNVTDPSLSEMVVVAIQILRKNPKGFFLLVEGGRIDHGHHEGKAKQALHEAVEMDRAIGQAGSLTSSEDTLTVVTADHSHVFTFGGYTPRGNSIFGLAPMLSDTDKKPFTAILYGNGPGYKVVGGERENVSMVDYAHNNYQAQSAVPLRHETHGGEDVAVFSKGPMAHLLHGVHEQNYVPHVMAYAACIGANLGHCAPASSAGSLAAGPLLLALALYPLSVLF
M1 antag: blocks the rat M1 muscarinic receptor response to acetylcholine. AID 628. B-score at 10 µM. CHO-M1 cells, Fluo-4 calcium, ACh EC80 antagonist mode; hits give low values. 3.4% of 64,000 active. P08482;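 active means calcium fluorescence response, raw or row-and-column corrected B-score, differing from the plate sample mean either way at a set confidence level, mostly lower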
D1 mod: allosteric modulators of human D1 dopamine receptor; P21728; HEK293 D1, CRE-luciferase, dopamine EC30 potentiation; actives deviate in either direction; B-score at 10 µM; 5.9% of 58,000 active;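 active means luminescence count or its row- and column-corrected plate score outside the 99.7% band of the plate's sample wells, on either side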
S1P1 ag pot: agonists and agonism potentiators of human S1P1 receptor; P21453; S1P1 CRE-bla cells, forskolin, beta-lactamase FRET, potentiator mode; S1P1 agonist co-added at EC20, 2 nM; 100% = saturating reference agonist, 0% = basal; activation, % at 9.5 µM; 0.57% of 56,000 active;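 active means activation above a cutoff set at the mean activation of all tested compounds plus 3 SD, cut at about 54% in these data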;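 further: forskolin at 4 µM as EC80 and the EC20 agonist is SEW2871; 100% = SEW2871 at its EC100 plus forskolin at EC80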
M1 agonist: M1 muscarinic receptor agonism; B-score at 10 µM; 3% of 64,000 active; AID 626; CHO-M1 cells, Fluo-4 calcium fluorescence, agonist mode; hits give high values;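 active means fluorescence rise, raw or as B-score row- and column-corrected plate score, outside the 99.7% band of its plate's samples, either direction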
M1 antag conf: M1 muscarinic receptor (rat) antagonism, confirmed; CHO-M1 cells, Fluo-4 calcium, ACh EC80 antagonism; hits give low values; 43% of 1,700 active; calcium response (max-min fluorescence) at 10 µM; shares compounds with M1 antag;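 active means calcium response below the same-plate mean of wells given acetylcholine alone at its 80%-effect dose, minus 3 SD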;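 further: raw fluorescence intensity difference in arbitrary instrument units and not normalized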
mGluR4 antag: selectivity test for M1 antagonists: human mGluR4 receptor; shares compounds with M1 antag; CHO-mGluR4 calcium flux, Fluo-4 fluorescence, glutamate EC80; hits give low values; fluorescence response (max-min) at 10 µM; 0.9% of 1,700 active;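 active means fluorescence response below the plate's average for near-maximal glutamate wells, less 3 SD of those wells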;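 further: raw unnormalized fluorescence span taken in the window right after glutamate addition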
* hit, by the source's call. Sampled rows, rich in hits. Any-hit rate of the full collection: about 11%.

How did CCc1nc(Nc2ccncc2)c2oc3ccccc3c2n1 do in these assays?
S1P3 ag: -1; TNAP act mid DEA: 0.8; M1 antag: -2.4*; D1 mod: -0.00093; S1P1 ag pot: 6; M1 agonist: -0.59; M1 antag conf: 441*; mGluR4 antag: 242

Results for Cc1cc(C)nc(-n2nc(C)cc2NC(=O)COC(=O)CCC(=O)c2cccs2)n1 ?
S1P3 ag: 0; TNAP act mid DEA: 1; M1 antag: -0.2; D1 mod: 2.3; S1P1 ag pot: 17; M1 agonist: 0.082

How did CN1CCN(c2ccccc2NC(=O)Cc2cn(C)c3ccccc23)CC1 do in these assays?
S1P3 ag: -1; TNAP act mid DEA: 1; M1 antag: -0.74*; S1P1 ag pot: 3; M1 agonist: 0.21; M1 antag conf: 522*; mGluR4 antag: 230

How did CCCCCn1c(CN2CCN(c3cccc(Cl)c3)CC2)nc2c1c(=O)n(C)c(=O)n2C do in these assays?
S1P3 ag: -1; TNAP act mid DEA: 0.9; M1 antag: -0.25; D1 mod: -0.75; S1P1 ag pot: -32; M1 agonist: -1.2

Results for Cc1cc(NC(=O)c2cnn3cccnc23)nn1CC(=O)Nc1cccnc1 ?
S1P3 ag: -1; TNAP act mid DEA: 0.9; M1 antag: -0.13; D1 mod: -0.061; M1 agonist: -0.012

What do the screens show for `CCCCn1cnc2sc3c(c2c1=N)CCCC3`?
S1P3 ag: -2; TNAP act mid DEA: 0.9; M1 antag: -2.5*; D1 mod: -0.92; S1P1 ag pot: 3; M1 agonist: -0.66; M1 antag conf: 580; mGluR4 antag: 221

Results for COc1ccc(C(=O)N2CCN(C(=O)Cc3ccccc3)CC2)cc1OC ?
S1P3 ag: 0; TNAP act mid DEA: 1; M1 antag: -3.7*; D1 mod: -0.0051; S1P1 ag pot: -1; M1 agonist: -0.56; M1 antag conf: 519; mGluR4 antag: 181

Results for O=C(NC1CCCC1)c1sc(=S)n2c1[nH]c(=O)c1ccccc12 ?
S1P3 ag: -1; TNAP act mid DEA: 1; M1 antag: -1.4; D1 mod: -2.1; S1P1 ag pot: -2; M1 agonist: 0.56

What do the screens show for `COC(=O)c1cn(CC(=O)NC2CCCCC2)c2ccccc12`?
S1P3 ag: 0; TNAP act mid DEA: 0.9; M1 antag: -2*; D1 mod: 0.13; S1P1 ag pot: 3; M1 agonist: 0.33; M1 antag conf: 572; mGluR4 antag: 219

How did O=C(c1ccc(F)cc1)C(CN1CCOCC1)c1ccccc1 (stereo not given) do in these assays?
S1P3 ag: -2; TNAP act mid DEA: 0.9; M1 antag: -0.92; D1 mod: -0.38; S1P1 ag pot: 75; M1 agonist: -0.024

How did CCn1c(=O)cc(SCC(=O)NCc2cccnc2)c2ccccc21 do in these assays?
S1P3 ag: 0; TNAP act mid DEA: 0.9; M1 antag: -0.48; D1 mod: 0.21; S1P1 ag pot: -16; M1 agonist: -1.8

What do the screens show for `CCCCCCNS(=O)(=O)c1nc2nc(C)cc(C)n2n1`?
S1P3 ag: 0; TNAP act mid DEA: 0.9; M1 antag: 0.038; D1 mod: 0.61; S1P1 ag pot: 2; M1 agonist: -0.049

How did Cn1c(-c2cccc(Br)c2)cnc1NCc1cccnc1 do in these assays?
S1P3 ag: 0; TNAP act mid DEA: 0.9; M1 antag: -6.9*; D1 mod: -1.3; S1P1 ag pot: 9; M1 agonist: -0.023; M1 antag conf: 40*; mGluR4 antag: 166

How did COc1ncnc2c1NC(=O)CS2 do in these assays?
S1P3 ag: 0; TNAP act mid DEA: 0.9; M1 antag: 0.12; D1 mod: 0.62; S1P1 ag pot: 3; M1 agonist: 0.28

How did O=C(CCCCCn1c(=O)[nH]c2ccccc2c1=O)NCCCN1CCN(c2ccccc2F)CC1 do in these assays?
S1P3 ag: 0; TNAP act mid DEA: 1; M1 antag: -3.5*; D1 mod: -1.8; S1P1 ag pot: 13; M1 agonist: 0.31; M1 antag conf: 506; mGluR4 antag: 220
